The values below come from ChEMBL document CHEMBL1124232, “Synthesis and biological activities of 4-O-(difluoromethyl)-5-substituted-uracil nucleoside analogues” (J Med Chem, 1988).

Where only a bound is given, the exact number is not on record here.

Data set [1] relates to Human alphaherpesvirus 1. The experiment in a line: Ability to reduce plaque formation of herpes simplex virus type 1 (HSV-1) by 50% in human embryonic lung fibroblast (HELF) cell cultures. It is filed as functional. The settings on record: Human alphaherpesvirus 1, HELF; read-out: ID50 (the source's name). An outline of the steps:
(§1)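 HELF confluent monolayers infected 1 h at 37 °C (about 50–100 plaques per bottle) with HSV-1 clinical isolate strain 77 or TK-deficient HSV-1 B 2006. Then 0.5% w/v methocel overlay with 10% fetal calf serum plus compound, 3 days at 37 °C. Neutral red staining; ID50 in µmol/L read graphically as 50% plaque-number reduction.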

A further data set concerns Human alphaherpesvirus 2. The experiment in a line: Ability to reduce plaque formation of herpes simplex virus type 2 (HSV-2) by 50% in human embryonic lung fibroblast (HELF) cell cultures. The note with it: Human alphaherpesvirus 2, HELF; read-out: ID50 (the source's name). It is filed as functional. In short, it runs like this:
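Clinical isolate HSV-2 strain 74 adsorbed 1 h at 37 °C onto confluent HELF monolayers, aiming at 50–100 plaques per bottle. Compound added in methocel (0.5% w/v) overlay containing 10% FCS; 2 days at 37 °C. Plaques visualised with neutral red. ID50 in µmol/L determined graphically as the concentration halving plaque counts.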

Data set [2] is described as follows: Minimum concentration not causing a microscopically detectable cytotoxic alteration of normal human embryonic lung fibroblast (HELF) morphology. In short, it runs like this:
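Semiconfluent HELF monolayers, 24 h post-seeding, exposed 3 days at 37 °C to compound up to 1 mmol/L. Microscopic comparison with untreated controls; toxicity signs were cell detachment, monolayer destruction, or cells remaining semiconfluent. Value is the lowest concentration showing no detectable morphological alteration.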

A short description of data set [3]: Inhibitory dose for HELF cell proliferation during 3-day treatment period. It is filed as functional. The note with it: Homo sapiens, 72 h, read-out: ID50 (the source's name).
The test system of the next data set is Human betaherpesvirus 5. Kind of data set: Ability to reduce plaque formation of human cytomegalovirus (HCMV) by 50% in human embryonic lung fibroblast (HELF) cell cultures. It is filed as functional. The settings on record: Human betaherpesvirus 5, HELF; read-out: ID50 (the source's name). An outline of the steps: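 Plaque reduction in HELF cells with laboratory HCMV strain Davis, plaques scored 8–12 days post-infection. ID50 is the concentration cutting plaque formation by 50%.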

Data set [4] deals with Human alphaherpesvirus 1. Kind of data set: Ability to reduce plaque formation of TK deficient herpes simplex virus type 1(HSV-1) by 50% in human embryonic lung fibroblast (HELF) cell cultures. It is filed as functional. The settings on record: Human alphaherpesvirus 1, HELF; read-out: ID50 (the source's name). An outline of the steps:
as §1

The next data set relates to Human alphaherpesvirus 3. Kind of data set: Ability to reduce plaque formation of varicella zoster virus (VZV) by 50% in human embryonic lung fibroblast (HELF) cell cultures. It is filed as functional. The settings on record: Human alphaherpesvirus 3, HELF; read-out: ID50 (the source's name). An outline of the steps:
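Fresh clinical VZV isolate, strain 3/S.H., in HELF cells. Plaques counted 5–6 days post-infection. ID50 is the concentration reducing plaque formation by 50%.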

In the case of `O=c1nc(OC(F)F)c(Br)cn1[C@@H]1O[C@H](CO)[C@@H](O)[C@@H]1O`, the figures for the IC50 in the data set on Human alphaherpesvirus 1 [1] and in the data set with Human alphaherpesvirus 2 were 3.6 µM and 17.6 µM, respectively. In data set [2], the Toxicity is above 1000 µM.
The corresponding values for `O=c1nc(OC(F)F)c(F)cn1[C@@H]1O[C@H](CO)[C@@H](O)[C@H]1O` are 500 µM, above 500 µM and above 500 µM.
The corresponding values for `O=c1nc(OC(F)F)c(I)cn1[C@@H]1O[C@H](CO)[C@@H](O)[C@H]1O` are above 500 µM, above 500 µM and above 500 µM.
For the molecule `O=c1[nH]c(=O)n(C2O[C@H](CO)[C@@H](O)[C@@H]2O)cc1I` (some centres not stated), the IC50 was determined as 51 µM in the data set on Human alphaherpesvirus 1 [1] and 70 µM in the data set on Human alphaherpesvirus 2. Further, the Toxicity in data set [2] was above 500 µM.
In the case of `Nc1nc2c(ncn2COCCO)c(=O)[nH]1` [ACYCLOVIR], the results for the IC50 (in data set [3]; with Human alphaherpesvirus 1 [1]; with Human alphaherpesvirus 2) were 360 µM, 0.48 µM and 1.6 µM, respectively.
As for `CCc1cn([C@H]2C[C@H](O)[C@@H](CO)O2)c(=O)nc1OC(F)F`, the IC50 in the data set on Human alphaherpesvirus 1 [1] and in the data set with Human alphaherpesvirus 2 was above 1000 µM in each case. Further, the Toxicity in data set [2] was above 1000 µM.
With `CCc1cn([C@H]2C[C@H](O)[C@@H](CO)O2)c(=O)[nH]c1=O` [EDOXUDINE], the IC50 in the data set with Human alphaherpesvirus 1 [1] is 10 µM; in the data set with Human alphaherpesvirus 2, 14.5 µM. Further, in data set [2], the Toxicity is above 1000 µM.
Take `O=c1nc(OC(F)F)ccn1[C@@H]1O[C@H](CO)[C@@H](O)[C@H]1O`: the IC50 in the data set with Human alphaherpesvirus 1 [1] and in the data set with Human alphaherpesvirus 2 was above 1000 µM throughout. In data set [2], this molecule gave a Toxicity above 1000 µM.
Take `O=c1nc(OC(F)F)c(Br)cn1[C@@H]1O[C@H](CO)[C@@H](O)[C@H]1O`: the IC50 with Human alphaherpesvirus 1 [1] and with Human alphaherpesvirus 2 was above 250 µM in each case. In data set [2], this molecule gave a Toxicity above 250 µM.
On to `O=c1nc(OC(F)F)c(/C=C/Br)cn1C1O[C@H](CO)[C@@H](O)[C@@H]1O` (some centres not stated), for which the figures for the IC50 in the data set on Human alphaherpesvirus 1 [1] and with Human alphaherpesvirus 2 were 1.1 µM and above 500 µM, respectively. In addition, the Toxicity in data set [2] was above 500 µM.
As to `Cc1cn(C2O[C@H](CO)[C@@H](O)[C@@H]2O)c(=O)nc1OC(F)F` (some centres not stated), the IC50 in the data set with Human betaherpesvirus 5 is above 500 µM; in the data set with Human alphaherpesvirus 1 [1] it was 0.8 µM; in the data set with Human alphaherpesvirus 1 [4], above 500 µM; in the data set on Human alphaherpesvirus 3, 1000 nM; in the data set with Human alphaherpesvirus 2 it was 3 µM. In data set [2], this molecule showed a Toxicity above 1000 µM.
Consider `O=c1[nH]c(=O)n([C@H]2C[C@H](O)[C@@H](CO)O2)cc1/C=C/Br` [BRIVUDINE], for which the IC50 in data set [3] worked out at 170 µM; in the data set on Human alphaherpesvirus 1 [1], 0.05 µM; in the data set with Human alphaherpesvirus 2, 27 µM.
Take `Cc1cn([C@@H]2O[C@H](CO)[C@@H](O)[C@@H]2O)c(=O)[nH]c1=O`: the IC50 was above 500 µM in the data set on Human betaherpesvirus 5; 0.64 µM in the data set with Human alphaherpesvirus 1 [1]; above 500 µM in the data set on Human alphaherpesvirus 1 [4]; 530 nM in the data set on Human alphaherpesvirus 3; 1.65 µM with Human alphaherpesvirus 2. The molecule also returned a Toxicity in data set [2] above 1000 µM.
In the case of `Cc1cn([C@H]2C[C@H](O)[C@@H](CO)O2)c(=O)nc1OC(F)F`, the IC50 with Human alphaherpesvirus 1 [1] and in the data set on Human alphaherpesvirus 2 was above 1000 µM each time. For the same molecule, in data set [2], the Toxicity is above 1000 µM.
Turning to `O=c1[nH]c(=O)n([C@@H]2O[C@H](CO)[C@@H](O)[C@@H]2O)cc1Br`, the results for the IC50 in the data set with Human alphaherpesvirus 1 [1] and with Human alphaherpesvirus 2 were 1.35 µM and 7.9 µM, respectively. In data set [2], this molecule yielded a Toxicity above 1000 µM.
The corresponding values for `CCc1cn(C2O[C@H](CO)[C@@H](O)[C@@H]2O)c(=O)nc1OC(F)F` (some centres not stated) are 27 µM, 210 µM and above 500 µM.
With `O=c1[nH]c(=O)n([C@H]2C[C@H](O)[C@@H](CO)O2)cc1Br` [BROXURIDINE], the IC50 in the data set on Human alphaherpesvirus 1 [1] was determined as 0.8 µM; with Human alphaherpesvirus 2, 1.4 µM. Besides, in data set [2], the Toxicity was above 1000 µM.
The corresponding values for `O=c1nc(OC(F)F)c(Br)cn1[C@H]1C[C@H](O)[C@@H](CO)O1` are 130 µM, above 500 µM and above 500 µM.
The corresponding values for `O=c1nc(OC(F)F)c(F)cn1[C@@H]1O[C@H](CO)[C@@H](O)[C@@H]1O` are 110 µM, 300 µM and above 500 µM.
As to `O=c1nc(OC(F)F)c(I)cn1[C@@H]1O[C@H](CO)[C@@H](O)[C@@H]1O`, the IC50 in the data set with Human alphaherpesvirus 1 [1] was determined as 29 µM; with Human alphaherpesvirus 2 it was 82 µM. This molecule showed a Toxicity in data set [2] above 1000 µM.
For `O=c1nc(OC(F)F)ccn1[C@@H]1O[C@H](CO)[C@@H](O)[C@@H]1O` the same measures were 430 µM, above 1000 µM and above 1000 µM.
`O=c1[nH]c(=O)n([C@@H]2O[C@H](CO)[C@@H](O)[C@H]2O)cc1/C=C/Br`: the IC50 in data set [3] was above 1000 µM; in the data set with Human alphaherpesvirus 1 [1], 0.115 µM; in the data set with Human alphaherpesvirus 2, 49 µM.
